Screens: PubChem, several laboratories
XBP1 UPR activ – adaptive UPR (XBP1) activation. AID 463104. 330,000 compounds, 0.33% hits. activation, % at 20 µM. CHO-XBP1 luciferase reporter, IRE1-XBP1 UPR activation, luminescence; percent of tunicamycin response, DMSO as zero;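 active means versus positive control, 20 µM dose yields 30% or more activation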;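 further: 100% = tunicamycin at 10 µg/mL and 0% = DMSO only wells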
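incubation = overnight seeding at 37 °C, 6 h compound treatment at 37 °C | assay system = CHO-XBP1 cells stably carrying IRE1-XBP1-driven luciferase reporter | input = 1000 cells per well | detection = luciferase luminescence | dosing = single point, 20 µM final compound, 1% DMSO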
aDG glyco act – alpha-DG glycosylation activation. activation, % at 10 µM. Pro5-aDG cells, alpha-DG glycosylation AlphaScreen (IIH6); 0% Pro5, 100% B10-LARGE cell signal. 360,000 compounds, 0.22% hits;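 active means activation of at least 8% versus controls, or a plate z-score of at least 8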;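 further: Pro5 are CHO cells carrying HIG-tagged alpha-DG that lacks glycosylation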
MPTP inh – blocks calcium-induced mitochondrial swelling; inhibition, % at 10 µM; isolated mouse mitochondria, Ca2+ swelling absorbance, 30 min; AID 602449; 360,000 compounds, 1.4% hits;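 active means inhibition of 50% or more, scaled per plate between neutral and stimulator controls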;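 further: 0% = DMSO wells given calcium and 100% = 1 mM EGTA wells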
CHOP inh – inhibitors of CHOP induction in ER stress response | inhibition, % at 10 µM | AID 2732 | CHO-K1 CHOP-promoter luciferase, tunicamycin-induced, 15-18 h | 220,000 compounds, 3.8% hits;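 active means compounds that reduced the stress-induced luciferase reporter signal by more than about 70% of percent inhibition, limit read from the data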;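 further: 0% = tunicamycin plus vehicle and 100% = wells without tunicamycin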
GRIN3A LBD mod – modulators (binders) of human NR3A ligand-binding domain. NR3A LBD differential scanning fluorimetry, Tm shift; 0% = protein alone, 100% = glycine-bound protein. Tm shift relative to glycine control, % at 25 µM. 340,000 compounds, 2.5% hits;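 active means melting temperature shift of at least 10% of the positive control shift, at one fixed dose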
UPR CHOP act – apoptotic UPR (CHOP) activation | CHO-CHOP luciferase reporter, luminescence; percent of tunicamycin response over DMSO baseline | activation, % at 10 µM | 330,000 compounds, 0.34% hits;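 active means at 10 µM dose, activation of 40% or more, normalized to positive control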;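 further: 100% = tunicamycin at 10 µg/mL and 0% = DMSO alone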
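System: CHO-CHOP luciferase reporter cell line; amount: 500 cells/well; buffer or medium: F12 medium containing 10% fetal bovine serum; incubation: 6 h compound exposure at 37 °C after overnight seeding; measured by: luciferase luminescence after 10 min with Steady-Glo reagent; evaluation: % reporter activation, DMSO baseline versus tunicamycin full activation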
* marks the source's active call; other numbers are inactive results; . = no result shown. In the library only some 5.6% were active in any assay of this set; here they are far more common.

SMILES	XBP1 UPR activ	aDG glyco act	MPTP inh	CHOP inh	GRIN3A LBD mod	UPR CHOP act
NC(=O)c1[nH]cnc1N	-3	0	-1	.	2	2
CCC1(c2ccc(F)cc2)NC(=O)N(CC(=O)c2cc(C)n(C3CC3)c2C)C1=O (stereo not given)	-4	0	-1	.	1	0
CCOC(=O)C(N)CSC1CC(=O)N(c2ccc(C(=O)OC)cc2)C1=O (stereo not given)	-1	0	-2	47	-2	-1
CCc1cccc2c(C(=O)CN3C(=O)N(C)C4(CCCCC4)C3=O)c[nH]c12	0	0	0	.	-1	1
CCOc1cccc(NC(=O)c2cccc(F)c2)c1	5	0	-1	0	10*	0
CCC(=O)Nc1ccc(/C(C)=N/NC(=O)c2c(-c3ccccc3Cl)noc2C)cc1	-2	0	-1	10	11*	-1
Cc1ccc2nc(-c3ccc(NC(=O)CCN4C(=O)c5ccccc5C4=O)cc3)sc2c1	4	0	4	45	18*	4
Cc1ccc(-c2onc3ccc(C4(C)OCCO4)cc23)cc1	3	0	1	86*	4	2
N/C(=N\OC(=O)c1cccc2ccccc12)c1cccc([N+](=O)[O-])c1	-2	0	-2	63	26*	2
C=C(C)CNC(=S)N/N=C/C1=CCC2CC1C2(C)C (stereo not given)	-5	2	2	84*	-4	-1
Cc1ccc2nc(SC(C)C(=O)NC3CCCC3)[nH]c2c1 (stereo not given)	-3	0	0	.	-1	1
CCOc1cc(Br)cc(/C=N/NC(=O)c2cccnc2)c1O	0	1	1	.	6	-1
N#Cc1cccc(NC(=O)CSc2nnc(C3CC3)n2C2CC2)c1	0	0	0	.	-1	0
O=C(NCCCN1CCN(c2ccccc2F)CC1)Nc1ccc(F)cc1	-2	0	-1	37	0	1
C#Cc1ccc(NC(=O)C2(C)CCN2C(=O)c2cc(C)n(C)n2)cc1 (stereo not given)	.	0	-1	.	.	.
O=C(NC(=S)Nc1ccccc1)c1cccs1	5	0	1	.	0	6
Cc1[nH]c2ccc(-c3nnc(SCC(=O)c4ccc(F)cc4)o3)cc2c1C	14	0	0	26	29*	2
CC(=O)c1c(C)nn(C(=O)c2cccs2)c1C	0	0	-1	6	-5	0
CC(=O)N(CN1C(=O)c2ccccc2C1=O)c1ccccc1	-2	0	0	4	-1	0
Cc1c(C(=O)Nc2cccc(C(F)(F)F)c2)oc2ccc(S(=O)(=O)N3CCOCC3)cc12	-4	0	3	52	25*	-6
O=C(Nc1ccc(N2CCN(C(=O)c3ccccc3)CC2)c(Cl)c1)c1ccc(Br)o1	-2	0	-2	85*	-1	4
CCCSc1nsc(NC(=O)CC)n1	-1	0	0	-18	-1	1
Cc1ccc(C)c(N2CCN(C(=S)NC3CCCCC3)CC2)c1	1	1	2	79*	0	-1
O=C(N/N=C/c1ccco1)c1cc(-c2cccc(Br)c2)nc2ccccc12	-1	0	6	7	12*	7
OC(CSc1ccccc1Cl)CN1CCN(c2ccc(F)cc2)CC1 (stereo not given)	-1	0	1	65	-8	-2
SMILES	XBP1 UPR activ	aDG glyco act	MPTP inh	CHOP inh	GRIN3A LBD mod	UPR CHOP act
COc1ccc(-c2csc(NC(=O)c3cccc(N4C(=O)CCC4=O)c3)n2)cc1OC	-3	0	0	.	1	-1
CCCCCCCN(c1ccccc1)[C@@H]1C[C@H]2CCCC(=O)N3CC[C@@H](C1)[C@@H]23	.	1	-1	.	19*	.
Cc1ccc(S(=O)(=O)c2nnn3c2nc(NCCCN2CCCC2=O)c2ccccc23)cc1C	-1	0	0	.	-7	1
CSC(=Nc1ccccc1)C(C#N)c1nc2ccccc2[nH]1 (stereo not given)	8	0	-3	82*	-11	3
CS(=O)(=O)c1ccc(NC(=O)CCCc2nc3ccccc3c(=O)[nH]2)cc1	0	0	3	.	0	0
C/C(=N\N(c1ccccc1)c1ccccc1)c1ccco1	0	0	2	63	-2	0
CC12CCC(C(=O)CC1=O)C2(C)C (stereo not given)	.	0	-2	.	1	.
Cn1cc(S(=O)(=O)N2CCCC2)cc1C(=O)NCc1ccccc1Cl	-3	0	0	.	-3	1
OCC[C@H]1C[C@H](O)[C@@H](O)[C@@]2(CCCO2)O1	1	0	0	.	0	-1
CC[C@@H]1CC=C[C@H]2[C@H]1C(=O)N(Cc1ccccc1)[C@H]2c1ccc(C(F)(F)F)cc1	-2	0	0	38	12*	2
CCCCc1ccc(NC2=NCC(=O)N2CCc2ccccc2)cc1	-3	1	2	95*	-1	-3
O=C(Nc1nc(=O)c2ccccc2s1)c1ccc(F)cc1	1	0	0	91*	-1	4
COc1cc(/C=N/NC(=O)c2nnn(-c3nonc3N)c2C(C)C)ccc1OCc1ccccc1	1	3	0	.	35*	8
O=C(COc1ccccc1Cl)Nc1ccc(NC(=O)c2ccco2)cc1	-1	0	0	.	15*	1
COc1ccc(OCCCC(=O)Nc2cccc([N+](=O)[O-])c2C)cc1	3	0	1	-1	1	0
N/C(=N\OC(=O)/C=C/c1ccccc1)c1cccnc1	2	0	2	6	20*	6
CCOc1ccc(C(=O)N[C@H](C(=O)Nc2cccc(S(=O)(=O)N3CCOCC3)c2)C(C)C)cc1	17	0	-2	.	1	1
Cc1ccc(/C=C/C(=O)C2C(=O)c3ccccc3C2=O)cc1	-6	0	-2	95*	-4	-3
O=C(Nc1nc2c(Br)cc(Br)cc2c(=O)s1)C1CCC1	-2	0	18	91*	0	-1
O=C(CC1SC(=O)N(c2ccccc2)C1=O)Nc1ccc(Br)cc1 (stereo not given)	-1	0	9	10	30*	-2
